Measurements taken from ChEMBL document CHEMBL1275449, “Potent in vitro antifungal activities of naturally occurring acetylenic acids” (Antimicrob Agents Chemother, 2008).
Values after ≈ are worked out from the molar mass of the structure shown.

How the values were obtained:
Aspergillus niger = assay: Antifungal activity against Aspergillus niger ATCC 16404 after 48 h by CLSI method; conditions: ATCC 16404, 48 h
Candida albicans [1] = assay: Antifungal activity against Fluconazole resistant Candida albicans clinical isolate 1 after 48 hrs by CLSI method; assay type: functional, organism-based
Method in brief: (§1)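 CLSI broth microdilution. Colonies from 24–72 h SD agar suspended in saline and sized by OD630 standard curve. Inoculum 1.5 × 10³ CFU/ml (final) in RPMI 1640 (0.2% dextrose, 0.03% glutamine, 0.165 M MOPS, pH 7.0). Twofold dilutions (11 levels) from 20% DMSO-saline, in duplicate. 35°C for 48 h, OD530 read before and after. IC50 fitted from % growth. MIC: no detectable growth. MFC: subculture onto SD agar.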

SK-MEL = assay: Cytotoxicity against human SK-MEL cells up to 32 uM by neutral red method; assay type: cell-based
Method in brief: (§2)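 Neutral red uptake cytotoxicity, top concentration 32 μM.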

Candida albicans [2] = assay: Antifungal activity against Candida albicans ATCC 60193 after 48 hrs by CLSI method; assay type: functional, organism-based; conditions: ATCC 60193, 48 h
Method in brief: as §1

Trichophyton rubrum [3] = assay: Antifungal activity against Trichophyton rubrum ATCC 10218 by CLSI method; assay type: functional, organism-based
Method in brief: (§3)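 Growth scraped from 1- to 6-week-old potato dextrose slants and filtered through Miracloth. Diluted in 5% Alamar blue-RPMI 1640 (MOPS pH 7.0) to 2.7 × 10⁴ CFU/ml. Eleven twofold dilutions in duplicate. Fluorescence at 544 nm excitation/590 nm emission read before and after 35°C, 5 days. IC50 fitted from percent growth. MIC taken as no detectable growth; MFC from clear or blue wells plated on PD agar.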

[4] = tested on: Trichophyton mentagrophytes; assay: Antifungal activity against Trichophyton mentagrophytes ATCC MYA-4439 by CLSI method; assay type: functional, organism-based
Method in brief: as §3

SK-OV-3 = assay: Cytotoxicity against human SKOV3 cells up to 32 uM by neutral red method; assay type: cell-based
Method in brief: as §2

Aspergillus fumigatus [5] = assay: Antifungal activity against Aspergillus fumigatus ATCC 204305 after 48 h by CLSI method; conditions: ATCC 204305, 48 h
BT-549 = assay: Cytotoxicity against human BT549 cells up to 32 uM by neutral red method; assay type: cell-based
Method in brief: as §2

Candida albicans [6] = assay: Antifungal activity against Candida albicans ATCC 14053 after 48 hrs by CLSI method; assay type: functional, organism-based; conditions: ATCC 14053, 48 h
Method in brief: as §1

Candida albicans [7] = assay: Antifungal activity against Candida albicans ATCC 32354 after 48 hrs by CLSI method; assay type: functional, organism-based; conditions: ATCC 32354, 48 h
Method in brief: as §1

Candida tropicalis = assay: Antifungal activity against Candida tropicalis ATCC 750 after 48 hrs by CLSI method; assay type: functional, organism-based; conditions: ATCC 750, 48 h
Method in brief: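 Yeast suspensions made from 3-5 colonies off 24-72 h SD agar plates in saline. They were diluted by OD630 standard curve in RPMI 1640 (0.2% dextrose, 0.03% glutamine, 0.165 M MOPS, pH 7.0) to 1.5 × 10³ CFU/ml. Twofold dilutions (11 concentrations, 20% DMSO-saline) run in duplicate. OD530 read before and after 35°C, 48 h. Line values are top test concentrations; no-growth endpoints give MIC/MFC.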

Cryptococcus neoformans [8] = assay: Antifungal activity against Cryptococcus neoformans ATCC 66031 after 72 hrs by CLSI method; assay type: functional, organism-based; conditions: ATCC 66031, 72 h
Method in brief: (§4)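 SD broth replaced RPMI because growth in RPMI was poor; other CLSI conditions were kept. Inoculum was 1.5 × 10³ CFU/ml from colonies on SD agar, checked by plating. Twofold serial dilutions (11 concentrations) in 20% DMSO-saline were tested in duplicate. OD530 was read before and after incubation at 35°C for 72 h. Percent growth gave IC50; the MIC is the lowest concentration with no detectable growth.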

LLC-PK1 = assay: Cytotoxicity against pig LLC-PK1 cells up to 32 uM by neutral red method; assay type: cell-based, Sus scrofa
Method in brief: as §2

[9] = tested on: Trichophyton mentagrophytes; assay: Antifungal activity against Trichophyton mentagrophytes ATCC 9533 by CLSI method; assay type: functional, organism-based
Method in brief: as §3

Candida albicans [10] = assay: Antifungal activity against Fluconazole resistant Candida albicans clinical isolate 17 after 48 hrs by CLSI method; assay type: functional, organism-based
Method in brief: as §1

KB = assay: Cytotoxicity against human KB cells up to 32 uM by neutral red method; assay type: cell-based
Method in brief: as §2

Nakaseomyces glabratus = assay: Antifungal activity against Candida glabrata ATCC 90030 after 48 hrs by CLSI methodCandida glabrata; assay type: functional, organism-based; conditions: ATCC 90030, 48 h
Method in brief: (§5)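 Candida inocula came from 24–72-h SD agar colonies suspended in saline. They were diluted by OD630 standard curve into RPMI 1640 (0.2% dextrose, 0.03% glutamine, 0.165 M MOPS, pH 7.0) to 1.5 × 10³ CFU/ml. Compounds were run as 11 twofold dilutions in 20% DMSO-saline, in duplicate, at 35°C for 48 h, with OD530 read before and after. Percent growth at the top concentration, IC50, MIC, and MFC (SD agar plating) were derived.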

Candida albicans [11] = assay: Antifungal activity against Candida albicans ATCC 90028 after 48 hrs by CLSI method; assay type: functional, organism-based; conditions: ATCC 90028, 48 h
Method in brief: as §1

Pichia kudriavzevii = assay: Antifungal activity against Candida krusei ATCC 6258 after 48 hrs by CLSI method; assay type: functional, organism-based; conditions: ATCC 6258, 48 h
Method in brief: as §5

Vero = assay: Cytotoxicity against African green monkey Vero cells up to 32 uM by neutral red method; assay type: cell-based; conditions: chlorocebus sabaeus
Method in brief: as §2

Trichophyton rubrum [12] = assay: Antifungal activity against Trichophyton rubrum ATCC MYA-4438 by CLSI method; assay type: functional, organism-based
Method in brief: as §3

Cryptococcus neoformans [13] = assay: Antifungal activity against Cryptococcus neoformans ATCC 90113 after 72 hrs by CLSI method; assay type: functional, organism-based; conditions: ATCC 90113, 72 h
Method in brief: as §4

Candida albicans [14] = assay: Antifungal activity against Candida albicans ATCC 200955 after 48 hrs by CLSI method; assay type: functional, organism-based; conditions: ATCC 200955, 48 h
Method in brief: as §1

Aspergillus fumigatus [15] = assay: Antifungal activity against Aspergillus fumigatus ATCC 90906 after 48 h by CLSI method; conditions: ATCC 90906, 48 h

| SMILES | Activity (SK-MEL) | IC50 (Candida albicans [2]) [nM] | IC50 (Trichophyton rubrum [3]) [nM] | MFC (Trichophyton rubrum [3]) [µM] | MIC (Trichophyton rubrum [3]) [µM] | IC50 [4] [nM] | MFC [4] [µM] | MIC [4] [µM] | Activity (SK-OV-3) | IC50 (Aspergillus fumigatus [5]) [nM] | MIC (Aspergillus fumigatus [5]) [µM] | Activity (BT-549) | IC50 (Candida albicans [6]) [nM] | IC50 (Candida albicans [7]) [nM] | IC50 (Candida tropicalis) [nM] | IC50 (Cryptococcus neoformans [8]) [nM] | Activity (LLC-PK1) | IC50 [9] [nM] | MFC [9] [µM] | MIC [9] [µM] | also measured |
| --- | --- | --- | --- | --- | --- | --- | --- | --- | --- | --- | --- | --- | --- | --- | --- | --- | --- | --- | --- | --- | --- |
| CCCCCCCCCCC#CCCCCC(=O)O | Non-toxic | 150000 | 6500 | 23.5 (≈ 6.26 µg/mL) | 17.6 (≈ 4.69 µg/mL) | 3000 | 5.9 (≈ 1.57 µg/mL) | 5.9 (≈ 1.57 µg/mL) | Non-toxic | 36600 | 141 (≈ 37.5 µg/mL) | Non-toxic | > 188000 | 188000 | 49100 | 1200 | Non-toxic | 3700 | 11.7 (≈ 3.12 µg/mL) | 7.3 (≈ 1.94 µg/mL) | IC50 (Aspergillus niger): > 188000 nM; IC50 (Candida albicans [1]): 82200 nM; MIC (Cryptococcus neoformans [8]): 188 µM (≈ 50 µg/mL); IC50 (Candida albicans [10]): 18800 nM; MIC (Candida albicans [10]): 70.4 µM (≈ 18.8 µg/mL); Activity (KB): Non-toxic; IC50 (Nakaseomyces glabratus): > 188000 nM; IC50 (Candida albicans [11]): 95400 nM; IC50 (Pichia kudriavzevii): 1900 nM; MIC (Pichia kudriavzevii): 4.4 µM (≈ 1.17 µg/mL); Activity (Vero): Non-toxic; IC50 (Trichophyton rubrum [12]): 4100 nM; MIC (Trichophyton rubrum [12]): 29.3 µM (≈ 7.81 µg/mL); IC50 (Cryptococcus neoformans [13]): > 188000 nM; IC50 (Candida albicans [14]): 66700 nM |
| CCCCCCCCCCCCC#CCCCCC(=O)O [6-NONADECYNOIC ACID] | Non-toxic | 1600 | 1000 | 5.3 (≈ 1.56 µg/mL) | 2 (≈ 0.589 µg/mL) | 400 | 0.7 (≈ 0.206 µg/mL) | 0.7 (≈ 0.206 µg/mL) | Non-toxic | 1100 | 2.7 (≈ 0.795 µg/mL) | Non-toxic | 800 | 1600 | 5200 | 1100 | Non-toxic | 900 | 2.7 (≈ 0.795 µg/mL) | 2 (≈ 0.589 µg/mL) | MIC (Candida albicans [1]): 2.7 µM (≈ 0.795 µg/mL); MIC (Candida albicans [2]): 2.7 µM (≈ 0.795 µg/mL); MFC (Candida albicans [6]): 2.7 µM (≈ 0.795 µg/mL); MIC (Candida albicans [6]): 1.3 µM (≈ 0.383 µg/mL); MIC (Candida albicans [7]): 8 µM (≈ 2.36 µg/mL); IC50 (Aspergillus fumigatus [15]): 1400 nM; MIC (Aspergillus fumigatus [15]): 6.6 µM (≈ 1.94 µg/mL); IC50 (Candida albicans [10]): 1500 nM; MIC (Candida albicans [10]): 8 µM (≈ 2.36 µg/mL); Activity (KB): Non-toxic; IC50 (Candida albicans [11]): 1300 nM; MIC (Candida albicans [11]): 2.7 µM (≈ 0.795 µg/mL); IC50 (Pichia kudriavzevii): 4100 nM; MIC (Pichia kudriavzevii): 10.6 µM (≈ 3.12 µg/mL); Activity (Vero): Non-toxic; IC50 (Trichophyton rubrum [12]): 600 nM; MIC (Trichophyton rubrum [12]): 3.3 µM (≈ 0.972 µg/mL); IC50 (Candida albicans [14]): 900 nM; MIC (Candida albicans [14]): 1.3 µM (≈ 0.383 µg/mL) |
